The test system of the data set is MS2 coat protein. Kind of data set: apparent Kd, MS2 coat protein; higher = weaker binding; RNA-MaP array; FMN 200 µM where present. In outline: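 The apparent Kd is reported as the median of filtered per-cluster binding-curve fits. To get these curves, designs transcribed by stalled E. coli RNA polymerase on Illumina sequencing-chip clusters were titrated with SNAP-549-labelled MS2 coat protein from 0.7 or 1.5 nM, doubling to 3 µM. Titrations were run without and then with constant ligand in 100 mM Tris-HCl pH 7.5, 80 mM KCl, 4 mM MgCl2, BSA, DTT, yeast tRNA and Tween-20, and green signal was normalised to red-channel RNA signal and control-cluster median Fmax.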

[1] abbreviates: designed as: OFF switch for flavin mononucleotide, no ligand.
[2] abbreviates: ligand present: flavin mononucleotide, designed as: OFF switch for flavin mononucleotide.
Setting [3] is: designed as: ON switch for flavin mononucleotide, no ligand.
Where [4] appears, read: ligand present: flavin mononucleotide, designed as: ON switch for flavin mononucleotide.

We go through 20 sequences from the EternaBench riboswitch data.

Usually apparent Kd stands for the concentration giving half-maximal binding under the conditions of the assay. “UGUAUGGACAGAGGAUAUGCCGAUAGGAUUUACUAUCGAAGAAUCCUCACAUGAGGAUCACCCAUGUAGAAGGCUGUCCAUACU”: the “apparent Kd” value reads like this: under setting [1], 8.14 nM; under setting [2], 38.4 nM.

As for “GGAAAACAUGAGGAUCACCCAUGUGAGGAUAUGAGCGUCUAGUUGAGAGAUUGGACGCUCAGAAGGCACAUGCC”, the “apparent Kd” value is, setting by setting: under setting [1], 28.5 nM; under setting [2], 247 nM.

Consider “UAUUAUCACGAAGGAUAUGCUGACAUGAGGAUCACCCAUGUAUGUAUAUUGAUCCAGCGUAUUUAGCAGAAGGUCGUGAGUAAA”, for which the “apparent Kd” value is, setting by setting: under setting [1], 45.9 nM; under setting [2], 43 nM.

For the sequence “CGCUGUCACGCAGGAUAUGCAUUGGAUUACAAUGCAGAAGGGCGAUUACAUGAGGAUCACCCAUGUGUAGACAGUGAAGAAGAG”, the “apparent Kd” value reads like this: under setting [3], 300 nM; under setting [4], 42.3 nM.

Regarding “GGUCCAACAUGAGGAUAUAGCACCUUAUUGGUGCUAGAAGGCGUGUCGAUAGACAUGAGGAUCACCCAUGUAAUAAAUUGGACC”, the “apparent Kd” value is 793 nM under setting [3] and 139 nM under setting [4].

With “UUCUUUCCUCAUGUACAUGAGGAACAUGAGGAUCACCCAUGUAGAAGGAUUUCAAUUAAAUUAAAAUAGGAUAUACAUCUAUUU”, the “apparent Kd” value runs as follows: under setting [1], 10.4 nM; under setting [2], 9.34 nM.

Turning to “UGAUUGCGUGUUAGGAUAUGGUUUGGUGUUUCGGGCUAGAAGGGACAUGAGGAUCACCCAUGUAACUGGCGGGU”, the “apparent Kd” value runs as follows: under setting [1], 54.9 nM; under setting [2], 67.7 nM.

On to “UUUCUCGGCGAGAAGGGAGUACAUGAGGAUCACCCAUGUGGUCCAUGGAGCUCAGGAUAUCGCGAGGUCGAUGUCGACGGAGUA”, for which the “apparent Kd” value is, setting by setting: under setting [1], 127 nM; under setting [2], 231 nM.

Regarding “UGGUACAUCGGAGGAUAUCAUGUAUAGACAUGAGGAUCACCCAUGUCGUACGAGAGUACGGAGAUUGAGAAGGCCGAUGUACCU”, the “apparent Kd” value was 21 nM under setting [3] and 16.6 nM under setting [4].

Turning to “CCAUGCGGAUGAGGAUAUUCAUCUAUGAGGAUAGAAGAAGGCAUACAUGAGGAUCACCCAUGUAUACGCAUGAGGAUCCCUUAC”, the “apparent Kd” value runs as follows: under setting [1], 24 nM; under setting [2], 26 nM.

Take “CCCGUCAUCGAGAAGGCCUCAACAUGAGGAUCACCCAUGUUGUAAUAUGGGAGGAUAUCGAUGAUACAGCUACGUUUCGUAGGG”: the “apparent Kd” value under setting [3] turned out to be 17.3 nM and the “apparent Kd” value under setting [4] is 6.33 nM.

For the sequence “GACUCGAAUGUAGGAUAUGCUGAGGAUAACUCAGCAGAAGGACAUGAGGAUCACCCAUGUCAAUGAGUGAAUAAUAAACGAGUC”, the “apparent Kd” value turned out to be 29 nM under setting [1] and 245 nM under setting [2].

Consider “AGCUAGUCAGGAUAUACGUAAAUGUCGAAAGACGUAUUGGGACAUGAGGAUCACCCAUGUAGAAGGGACUAGCA”, for which the “apparent Kd” value worked out at 27.2 nM under setting [1] and 108 nM under setting [2].

On to “GAUUUCGCAUGAGGAUAUGCUCGCAUUUCAAGAGCAGAAGGUAUGUCAUUAGACAUGAGGAUCACCCAUGUAGUUAAGAUUGAA”, for which the “apparent Kd” value was found to be 186 nM under setting [3] and 34.9 nM under setting [4].

“GCUUGUGAAGGAUAUACUGGAGGAGUGCGAUAGAAGCACGAACAUGAGGAUCACCCAUGUAGAAGGUCAGGCGU”: the “apparent Kd” value under setting [1] turned out to be 24.4 nM and the “apparent Kd” value under setting [2] was 29.1 nM.

Take “GGUCCGUAACAGAAGGCCGUAACUGGUAGUGGCGGAGGAUAUGUGGGCGGCCCUUGACAACAUGAGGAUCACCCAUGUAUGUAA”: the “apparent Kd” value was 335 nM under setting [3] and 20.3 nM under setting [4].

As for “UAUAUAUAGUAAGGAUAUGUAAUUAAUUUAUAAACAGAAGGUACUGACAUGAGGAUCACCCAUGUUUUAGUGUGGGCAUGUAGA”, the “apparent Kd” value reads like this: under setting [1], 95.3 nM; under setting [2], 155 nM.

Regarding “AGCACGAAAGUGCAACGAUGUAGCAGAAGGACAUGAGGAUCACCCAUGUAAGGUCUAUGACCAAUGUAGGAUAUGCUACAUCGA”, the “apparent Kd” value under setting [1] amounted to 6.62 nM and the “apparent Kd” value under setting [2] amounted to 35 nM.

In the case of “CGCUACGUUUCGUAGCAGUGUCAUCGAGAAGGCCCUGACAUGAGGAUCACCCAUGUUAAAACACAGGAGGAUAUCGAUGAUACA”, the “apparent Kd” value was found to be 4.39 nM under setting [3] and 4.56 nM under setting [4].

Take “GGUCCGUGUACAUGAGGAUCACCCAUGUCGAUGUUUCCUGGACAGGAUAUAUGCUUAAUACCGACAUAGAAGGGUCCACGUGUG”: the “apparent Kd” value was 91 nM under setting [3] and 191 nM under setting [4].
